Values belong to the molecule of their own block, whether it stands above or below them. Active and inactive are the calls of the source. The calls are words filed in the database; no cut-off is given here.
Assays:
[1] = target: T1, Dual specificity tyrosine-phosphorylation-regulated kinase 3 (Homo sapiens, UniProt O43781); test: Inhibition of full-length recombinant human GST-tagged DYRK3 expressed in Escherichia coli using woodtide as substrate after 30 mins in presence of [gamma-33P]ATP
T1 sequence (O43781 whole entry): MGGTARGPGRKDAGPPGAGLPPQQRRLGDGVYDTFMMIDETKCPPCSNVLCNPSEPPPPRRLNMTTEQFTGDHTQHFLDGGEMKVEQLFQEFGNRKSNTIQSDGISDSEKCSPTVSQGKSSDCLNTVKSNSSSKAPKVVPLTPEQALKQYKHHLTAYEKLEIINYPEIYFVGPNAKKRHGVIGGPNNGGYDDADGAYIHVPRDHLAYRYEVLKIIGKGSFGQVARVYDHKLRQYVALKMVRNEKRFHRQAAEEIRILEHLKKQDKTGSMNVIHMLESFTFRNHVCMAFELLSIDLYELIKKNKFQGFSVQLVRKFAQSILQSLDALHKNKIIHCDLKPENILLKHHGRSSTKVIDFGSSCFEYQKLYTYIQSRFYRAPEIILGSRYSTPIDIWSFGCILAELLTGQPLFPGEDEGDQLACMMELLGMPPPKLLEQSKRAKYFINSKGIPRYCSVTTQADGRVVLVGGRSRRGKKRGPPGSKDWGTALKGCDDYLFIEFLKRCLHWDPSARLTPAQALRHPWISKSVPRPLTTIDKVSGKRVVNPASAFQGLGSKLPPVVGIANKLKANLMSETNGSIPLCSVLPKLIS

[2] = target: T2, Dual specificity tyrosine-phosphorylation-regulated kinase 4 (Homo sapiens, UniProt Q9NR20); test: Inhibition of full-length recombinant human GST-tagged DYRK4 expressed in baculovirus infected insect cells using DYRKtide as substrate after 5 mins in presence of [gamma-33P]ATP by liquid scintillation counting
T2 sequence (Q9NR20 whole entry): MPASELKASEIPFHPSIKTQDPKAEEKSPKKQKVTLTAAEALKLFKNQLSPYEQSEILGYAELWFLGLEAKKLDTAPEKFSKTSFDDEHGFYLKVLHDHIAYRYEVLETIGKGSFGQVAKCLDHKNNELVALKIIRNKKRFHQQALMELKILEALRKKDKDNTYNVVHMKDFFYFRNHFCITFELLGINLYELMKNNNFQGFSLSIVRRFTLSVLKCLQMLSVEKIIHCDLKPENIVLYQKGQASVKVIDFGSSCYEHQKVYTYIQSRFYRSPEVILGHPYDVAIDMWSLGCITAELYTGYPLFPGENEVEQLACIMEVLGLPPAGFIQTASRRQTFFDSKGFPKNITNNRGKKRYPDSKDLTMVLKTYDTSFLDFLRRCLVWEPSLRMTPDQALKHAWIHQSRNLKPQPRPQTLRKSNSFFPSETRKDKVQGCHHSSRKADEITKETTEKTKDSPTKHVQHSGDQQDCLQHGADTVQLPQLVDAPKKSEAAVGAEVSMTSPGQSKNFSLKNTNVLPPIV

[3] = target: T3, Dual specificity tyrosine-phosphorylation-regulated kinase 2 (Homo sapiens, UniProt Q92630); test: Inhibition of DYRK2 (unknown origin) using woodtide as substrate after 40 mins in presence of [gamma-33P]ATP by microbeta scintillation counting
T3 sequence (Q92630 whole entry): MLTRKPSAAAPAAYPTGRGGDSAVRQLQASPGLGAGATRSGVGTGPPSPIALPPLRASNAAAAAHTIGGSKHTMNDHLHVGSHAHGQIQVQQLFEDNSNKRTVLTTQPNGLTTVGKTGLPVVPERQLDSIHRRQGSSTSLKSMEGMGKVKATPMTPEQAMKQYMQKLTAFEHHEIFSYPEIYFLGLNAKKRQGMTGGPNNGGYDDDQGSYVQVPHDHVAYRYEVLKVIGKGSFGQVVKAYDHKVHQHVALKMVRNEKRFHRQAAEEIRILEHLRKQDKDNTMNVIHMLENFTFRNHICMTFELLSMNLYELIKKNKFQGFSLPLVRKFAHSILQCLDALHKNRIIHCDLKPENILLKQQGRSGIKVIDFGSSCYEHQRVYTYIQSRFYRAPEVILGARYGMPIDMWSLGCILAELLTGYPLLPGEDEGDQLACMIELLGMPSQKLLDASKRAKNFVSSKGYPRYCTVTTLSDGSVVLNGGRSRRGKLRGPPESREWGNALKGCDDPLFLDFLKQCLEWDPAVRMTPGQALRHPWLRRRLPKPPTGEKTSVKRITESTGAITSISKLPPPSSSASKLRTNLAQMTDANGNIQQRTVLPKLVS

[4] = target: Dual specificity tyrosine-phosphorylation-regulated kinase 1A (Homo sapiens, UniProt Q13627); test: Inhibition of DYRK1A (unknown origin) using woodtide as substrate after 10 mins in presence of [gamma-33P]ATP by microbeta scintillation counting
[5] = target: Dual specificity tyrosine-phosphorylation-regulated kinase 1B (Homo sapiens, UniProt Q9Y463); test: Inhibition of DYRK1B (unknown origin) using woodtide as substrate after 40 mins in presence of [gamma-33P]ATP by microbeta scintillation counting
Dual specificity tyrosine-phosphorylation-regulated kinase 1B, sequence (Q9Y463 whole entry): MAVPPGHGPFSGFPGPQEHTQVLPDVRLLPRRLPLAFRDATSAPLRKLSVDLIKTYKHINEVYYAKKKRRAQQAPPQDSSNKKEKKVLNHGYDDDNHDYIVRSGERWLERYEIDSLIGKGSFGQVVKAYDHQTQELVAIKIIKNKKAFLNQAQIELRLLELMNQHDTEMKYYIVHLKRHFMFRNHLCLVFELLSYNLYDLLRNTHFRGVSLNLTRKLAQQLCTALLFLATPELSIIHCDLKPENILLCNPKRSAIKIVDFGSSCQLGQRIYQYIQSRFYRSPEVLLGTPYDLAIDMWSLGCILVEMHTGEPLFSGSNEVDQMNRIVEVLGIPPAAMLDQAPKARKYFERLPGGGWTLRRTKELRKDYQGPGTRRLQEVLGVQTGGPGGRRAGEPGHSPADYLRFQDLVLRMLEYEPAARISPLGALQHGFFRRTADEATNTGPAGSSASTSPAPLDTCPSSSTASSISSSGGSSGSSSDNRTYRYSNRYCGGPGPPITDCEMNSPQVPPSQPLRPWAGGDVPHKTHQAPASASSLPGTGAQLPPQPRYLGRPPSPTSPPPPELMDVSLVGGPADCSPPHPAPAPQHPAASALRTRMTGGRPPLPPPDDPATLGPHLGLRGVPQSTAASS

[6] = target: Dual specificity protein kinase CLK1 (Homo sapiens, UniProt P49759); test: Inhibition of CLK1 (unknown origin) using KKGRSRSRSRSRSR as substrate after 40 mins in presence of [gamma-33P]ATP by microbeta scintillation counting
Dual specificity protein kinase CLK1, sequence (P49759 whole entry): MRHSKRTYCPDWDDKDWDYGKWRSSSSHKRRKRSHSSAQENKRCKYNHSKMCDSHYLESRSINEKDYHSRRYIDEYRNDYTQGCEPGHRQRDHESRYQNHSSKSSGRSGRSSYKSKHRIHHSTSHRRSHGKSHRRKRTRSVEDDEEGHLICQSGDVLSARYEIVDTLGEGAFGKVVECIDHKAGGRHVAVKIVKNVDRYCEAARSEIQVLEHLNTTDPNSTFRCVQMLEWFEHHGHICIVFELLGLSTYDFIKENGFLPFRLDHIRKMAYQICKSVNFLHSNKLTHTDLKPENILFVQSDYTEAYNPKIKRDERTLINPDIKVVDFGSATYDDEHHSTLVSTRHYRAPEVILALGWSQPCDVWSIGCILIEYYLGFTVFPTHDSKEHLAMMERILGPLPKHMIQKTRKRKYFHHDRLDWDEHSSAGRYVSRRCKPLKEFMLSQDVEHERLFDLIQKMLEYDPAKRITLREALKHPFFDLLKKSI
How it was run: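 CLK1 was assayed with RS peptide substrate at 100 µM ATP.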

[7] = Cytotoxicity against patient-derived RN1 cells assessed as reduction in cell viability after 3 days by Alamar blue assay; assay type: functional, cell-based; conditions: Homo sapiens, RN1, 72 h
How it was run: (§1)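 The patient-derived glioblastoma lines were grown as stem cells under defined conditions to keep the phenotype and genotype of the resected tumours. Viability after treatment was read with Alamar blue.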

[8] = Cytotoxicity against patient-derived WK1 cells assessed as reduction in cell viability after 5 days by Alamar blue assay; assay type: functional, cell-based; conditions: Homo sapiens, WK1, 120 h; how it was run: as §1
[9] = Cytotoxicity against patient-derived JK2 cells assessed as reduction in cell viability after 3 days by Alamar blue assay; assay type: functional, cell-based; conditions: Homo sapiens, JK2, 72 h; how it was run: as §1
[10] = Cytotoxicity against patient-derived SJH1 cells assessed as reduction in cell viability after 3 days by Alamar blue assay; assay type: functional, cell-based; conditions: Homo sapiens, SJH1, 72 h; how it was run: as §1
A 172 [11] = test: Cytotoxicity against human A172 cells assessed as reduction in cell viability after 3 days by Alamar blue assay; assay type: functional, cell-based; conditions: A 172, 72 h
U-251 [12] = test: Cytotoxicity against human U251 cells assessed as reduction in cell viability after 3 days by Alamar blue assay; assay type: functional, cell-based; conditions: U-251, 72 h
[13] = (§2) Anticlonogenic activity against patient-derived RN1 cells after 10 to 12 days by toluidine blue staining based assay; assay type: functional, cell-based, Homo sapiens
How it was run: (§3)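 Cells were exposed to compound for 10 days, then colonies were fixed, stained with Toluidine Blue and counted. […] Values are mean ± SEM of 3 independent experiments, each in duplicate, with one-way ANOVA and Dunnett's test against vehicle.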

RN1 = test: as §2; assay type: functional, cell-based; conditions: Homo sapiens; how it was run: as §3
Homo sapiens = species on record: Homo sapiens; test: Inhibition of tubulin (unknown origin) polymerization
U-251 [14] = test: Antimigratory activity in human U251 cells assessed as velocity of migration at 1 uM measured up to 20 hrs by wound scratch assay (reference value: 2159 to 2653 micrometer/hr); assay type: functional
How it was run: (§4)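 Wound-healing migration assay: cell movement across the wound is measured as velocity (µm/h). Compounds were tested at 0, 1.0, 5.0 and 10.0 µM. Values are mean ± SEM of 3 independent experiments.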

U-251 [15] = test: Antimigratory activity in human U251 cells assessed as velocity of migration at 5 uM measured up to 20 hrs by wound scratch assay (reference value: 2159 to 2653 micrometer/hr); assay type: functional; how it was run: as §4
U-251 [16] = test: Antimigratory activity in human U251 cells assessed as velocity of migration at 10 uM measured up to 20 hrs by wound scratch assay (reference value: 2159 to 2653 micrometer/hr); assay type: functional; how it was run: as §4
U-251 [17] = test: Antiinvasive activity in human U251 cells assessed as velocity of invasion at 1 uM measured up to 20 hrs by matrigel assay (reference value: 1151 to 1710 micrometer/hr); assay type: functional
U-251 [18] = test: Antiinvasive activity in human U251 cells assessed as velocity of invasion at 5 uM measured up to 20 hrs by matrigel assay (reference value: 1151 to 1710 micrometer/hr); assay type: functional
U-251 [19] = test: Antiinvasive activity in human U251 cells assessed as velocity of invasion at 10 uM measured up to 20 hrs by matrigel assay (reference value: 1151 to 1710 micrometer/hr); assay type: functional
A 172 [20] = test: Antimigratory activity in human A172 cells assessed as velocity of migration at 1 uM measured up to 20 hrs by wound scratch assay (reference value: 2650 to 3123 micrometer/hr); assay type: functional; how it was run: as §4
A 172 [21] = test: Antimigratory activity in human A172 cells assessed as velocity of migration at 5 uM measured up to 20 hrs by wound scratch assay (reference value: 2650 to 3123 micrometer/hr); assay type: functional; how it was run: as §4
A 172 [22] = test: Antimigratory activity in human A172 cells assessed as velocity of migration at 10 uM measured up to 20 hrs by wound scratch assay (reference value: 2650 to 3123 micrometer/hr); assay type: functional; how it was run: as §4
A 172 [23] = test: Antiinvasive activity in human A172 cells assessed as velocity of invasion at 1 uM measured up to 20 hrs by matrigel assay (reference value: 2659 to 3047 micrometer/hr); assay type: functional
A 172 [24] = test: Antiinvasive activity in human A172 cells assessed as velocity of invasion at 5 uM measured up to 20 hrs by matrigel assay (reference value: 2659 to 3047 micrometer/hr); assay type: functional
A 172 [25] = test: Antiinvasive activity in human A172 cells assessed as velocity of invasion at 10 uM measured up to 20 hrs by matrigel assay (reference value: 2659 to 3047 micrometer/hr); assay type: functional
[26] = Antimigratory activity in patient-derived RN1 cells assessed as velocity of migration at 1 uM measured up to 20 hrs by wound scratch assay (reference value: 937 to 1174 micrometer/hr); assay type: functional, Homo sapiens; how it was run: as §4
[27] = Antimigratory activity in patient-derived RN1 cells assessed as velocity of migration at 5 uM measured up to 20 hrs by wound scratch assay (reference value: 937 to 1174 micrometer/hr); assay type: functional, Homo sapiens; how it was run: as §4
[28] = Antimigratory activity in patient-derived RN1 cells assessed as velocity of migration at 10 uM measured up to 20 hrs by wound scratch assay (reference value: 937 to 1174 micrometer/hr); assay type: functional, Homo sapiens; how it was run: as §4

Structure (SMILES): COc1ccc2c(c1)[nH]c1c(C)nccc12 [HARMINE]
IC50 [1]: 0.41 µM | IC50 [2]: 80 µM

IC50 [3]: 0.536 µM | IC50 [4]: 0.0066 µM | IC50 [5]: 0.038 µM | IC50 [6]: 0.035 µM | EC50 [13]: 2.1 µM | inhibition (Homo sapiens): inactive
Structure (SMILES): CC(=O)Nc1ccc(-c2cnc3[nH]cc(-c4ccc(O)cc4)c3c2)cc1
EC50 [7]: 2.1 µM | EC50 [8]: 0.9 µM | EC50 [9]: 8.6 µM | EC50 [10]: 5.1 µM | EC50 (A 172 [11]): 1.6 to 4.6 µM | EC50 (U-251 [12]): 1.6 to 4.6 µM | Activity (RN1): Dose-dependent effect | Activity (U-251 [14]): 1125 um/hr | Activity (U-251 [15]): 173 um/hr | Activity (U-251 [16]): 111 um/hr | Activity (U-251 [17]): 736 um/hr | Activity (U-251 [18]): 34 um/hr | Activity (U-251 [19]): -118 um/hr | Activity (A 172 [20]): 2891 um/hr | Activity (A 172 [21]): 2296 um/hr | Activity (A 172 [22]): 651 um/hr | Activity (A 172 [23]): 2731 um/hr | Activity (A 172 [24]): 2027 um/hr | Activity (A 172 [25]): 1718 um/hr | Activity [26]: 332 um/hr | Activity [27]: 210 um/hr | Activity [28]: 196 um/hr
